Source: ChEMBL document CHEMBL1129074, “Inhibitors of human immunodeficiency virus type 1 derived from gp41 transmembrane protein: structure--activity studies” (J Med Chem, 1996)
Peptide text beside a SMILES is read from it.

Experiments:
MT4 [1] = experiment: Inhibitory potency of gp41 fragment against HIV-1 induced cytopathic effect in MT-4 cell assay at 20 uM; format: functional, Homo sapiens; conditions: for inhibition at 20 µM: Homo sapiens, MT4
In short: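 MT4 cells (exponential growth) at 5×10^5 cells/mL infected with HIV-1 IIIB (100× TCID50) for 1 h at 37 °C, diluted 6-fold, added to serially diluted peptide in RPMI 1640/FCS medium; mock-infected controls. After 5 days at 37 °C, 5% CO2, cells lysed with Nonidet-40 and DNA content read by propidium iodide. Inhibition = restoration of infected-cell growth relative to uninfected controls; cytotoxicity measured in parallel.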

MT4 [2] = experiment: Inhibitory potency of gp41 fragment against HIV-1 induced cytopathic effect in MT-4 cell assay at 100 uM; format: functional; conditions: Homo sapiens
MT4 [3] = experiment: Inhibitory potency of gp41 fragment against HIV-1 induced cytopathic effect in MT-4 cell assay; format: functional, cell-based; conditions: Homo sapiens

CC[C@H](C)[C@H](NC(C)=O)C(=O)N[C@@H](CCC(=O)O)C(=O)N[C@@H](C)C(=O)N[C@@H](CCC(N)=O)C(=O)N[C@@H](CCC(N)=O)C(=O)N[C@@H](CC(C)C)C(=O)N[C@@H](CC(C)C)C(=O)N[C@@H](CCC(N)=O)C(=O)N[C@@H](CC(C)C)C(=O)N[C@H](C(=O)N[C@H](C(=O)N[C@@H](Cc1c[nH]c2ccccc12)C(=O)NCC(=O)N[C@H](C(=O)N[C@@H](CCCCN)C(=O)N[C@@H](CCC(N)=O)C(=O)N[C@@H](CC(C)C)C(=O)N[C@@H](CCC(N)=O)C(=O)N[C@@H](C)C(=O)N[C@@H](CCCN=C(N)N)C(=O)N[C@H](C(=O)N[C@@H](CC(C)C)C(=O)N[C@@H](C)C(=O)N[C@H](C(=O)N[C@@H](CCC(=O)O)C(=O)N[C@@H](CCCN=C(N)N)C(=O)N[C@@H](Cc1ccc(O)cc1)C(=O)N[C@@H](CC(C)C)C(=O)N[C@@H](CCCCN)C(=O)N[C@@H](CC(=O)O)C(=O)N[C@@H](CCC(N)=O)C(=O)O)C(C)C)[C@@H](C)CC)[C@@H](C)CC)C(C)C)[C@@H](C)O (Ac-IEAQQLLQLTVWGIKQLQARILAVERYLKDQ-OH)
inhibition at 20 µM (MT4 [1]): 28%

CC[C@H](C)[C@H](NC(=O)CNC(=O)[C@H](C)NC(=O)[C@@H](NC(=O)[C@@H](NC(=O)[C@H](C)NC(=O)[C@H](C)NC(=O)[C@H](CC(C)C)NC(=O)[C@H](CC(C)C)NC(=O)[C@H](C)NC(=O)[C@H](CCC(N)=O)NC(=O)[C@H](CCC(N)=O)NC(=O)[C@H](C)NC(=O)[C@H](CCC(=O)O)NC(=O)[C@@H](NC(=O)[C@H](C)NC(=O)[C@H](CCCN=C(N)N)NC(=O)[C@H](CC(C)C)NC(=O)[C@H](CC(C)C)NC(=O)[C@H](CC(N)=O)NC(=O)[C@H](CC(N)=O)NC(C)=O)[C@@H](C)CC)[C@@H](C)O)C(C)C)C(=O)N[C@@H](C)C(=O)N[C@@H](C)C(=O)N[C@@H](CC(C)C)C(=O)N[C@@H](CCC(N)=O)C(=O)N[C@@H](C)C(=O)N[C@@H](CCCN=C(N)N)C(=O)N[C@H](C(=O)N[C@@H](C)C(=O)N[C@@H](C)C(=O)N[C@H](C(=O)N[C@@H](CCC(=O)O)C(=O)N[C@@H](C)C(=O)N[C@@H](Cc1ccc(O)cc1)C(=O)N[C@@H](CC(C)C)C(=O)N[C@@H](C)C(=O)N[C@@H](C)C(=O)N[C@@H](CCC(N)=O)C(=O)O)C(C)C)[C@@H](C)CC (Ac-NNLLRAIEAQQALLAATVAGIAALQARIAAVEAYLAAQ-OH)
inhibition at 20 µM (MT4 [1]): 37%

CC[C@H](C)[C@H](NC(=O)[C@H](CCCN=C(N)N)NC(=O)[C@H](C)NC(=O)[C@H](CCC(N)=O)NC(=O)[C@H](CC(C)C)NC(=O)[C@H](CCC(N)=O)NC(=O)[C@H](CCCCN)NC(=O)[C@@H](NC(=O)CNC(=O)[C@H](Cc1c[nH]c2ccccc12)NC(=O)[C@@H](NC(=O)[C@@H](NC(=O)[C@H](CC(C)C)NC(=O)[C@H](CCC(N)=O)NC(C)=O)[C@@H](C)O)C(C)C)[C@@H](C)CC)C(=O)O (Ac-QLTVWGIKQLQARI-OH)
inhibition at 100 µM (MT4 [2]): 0%

CC[C@H](C)[C@H](NC(=O)[C@H](CCCN=C(N)N)NC(=O)[C@H](C)NC(=O)[C@H](CCC(N)=O)NC(=O)[C@H](CC(C)C)NC(=O)[C@H](CCC(N)=O)NC(=O)[C@H](CCCCN)NC(=O)[C@@H](NC(=O)CNC(=O)[C@H](Cc1c[nH]c2ccccc12)NC(=O)[C@@H](NC(=O)[C@@H](NC(=O)[C@H](CC(C)C)NC(=O)[C@H](CCC(N)=O)NC(=O)[C@@H](N)CC(C)C)[C@@H](C)O)C(C)C)[C@@H](C)CC)C(=O)O (H-LQLTVWGIKQLQARI-OH)
inhibition at 100 µM (MT4 [2]): 21%

CC[C@H](C)[C@H](NC(=O)[C@H](CCCN=C(N)N)NC(=O)[C@H](C)NC(=O)[C@H](CCC(N)=O)NC(=O)[C@H](CC(C)C)NC(=O)[C@H](CCC(N)=O)NC(=O)[C@H](CCCCN)NC(=O)[C@@H](NC(=O)CNC(=O)[C@H](Cc1c[nH]c2ccccc12)NC(=O)[C@@H](NC(=O)[C@@H](NC(=O)[C@H](CC(C)C)NC(=O)[C@@H](N)CCC(N)=O)[C@@H](C)O)C(C)C)[C@@H](C)CC)C(=O)O (H-QLTVWGIKQLQARI-OH)
inhibition at 100 µM (MT4 [2]): 0%

CC[C@H](C)[C@H](NC(=O)CNC(=O)[C@H](Cc1c[nH]c2ccccc12)NC(=O)[C@@H](NC(=O)[C@@H](NC(=O)[C@H](CC(C)C)NC(=O)[C@H](CCC(N)=O)NC(=O)[C@H](CC(C)C)NC(=O)[C@H](CC(C)C)NC(=O)[C@H](Cc1c[nH]cn1)NC(=O)[C@H](CCC(N)=O)NC(=O)[C@H](CCC(N)=O)NC(=O)[C@H](C)NC(=O)[C@H](CCC(=O)O)NC(=O)[C@@H](NC(=O)[C@H](C)NC(=O)[C@H](CCCN=C(N)N)NC(=O)[C@H](CC(C)C)NC(=O)[C@H](CC(C)C)NC(=O)[C@H](CC(N)=O)NC(=O)[C@H](CC(N)=O)NC(C)=O)[C@@H](C)CC)[C@@H](C)O)C(C)C)C(=O)N[C@@H](CCCCN)C(=O)N[C@@H](CCC(N)=O)C(=O)N[C@@H](CC(C)C)C(=O)N[C@@H](CCC(N)=O)C(=O)N[C@@H](C)C(=O)N[C@@H](CCCN=C(N)N)C(=O)N[C@H](C(=O)N[C@@H](C)C(=O)N[C@@H](C)C(=O)N[C@@H](C)C(=O)NCCCCCC(=O)N[C@@H](C)C(=O)N[C@@H](C)C(=O)N[C@@H](C)C(=O)N[C@@H](C)C(=O)N[C@@H](CC(=O)O)C(=O)N[C@@H](CCCCN)C(=O)O)[C@@H](C)CC (HELM PEPTIDE1{[ac].N.N.L.L.R.A.I.E.A.Q.Q.H.L.L.Q.L.T.V.W.G.I.K.Q.L.Q.A.R.I.A.A.A.[O=C(CCCCCN[*:1])[*:2]].A.A.A.A.D.K}$$$$V2.0)
IC50 (MT4 [3]): 6.3 µM

CC[C@H](C)[C@H](NC(=O)[C@H](CCCN=C(N)N)NC(=O)[C@H](C)NC(=O)[C@H](CCC(N)=O)NC(=O)[C@H](CC(C)C)NC(=O)[C@H](CCC(N)=O)NC(=O)CCCCCNC(=O)CNC(=O)[C@H](Cc1c[nH]c2ccccc12)NC(=O)[C@@H](NC(=O)[C@@H](NC(=O)[C@H](CC(C)C)NC(=O)[C@H](CCC(N)=O)NC(=O)[C@H](CC(C)C)NC(=O)[C@H](CC(C)C)NC(=O)[C@H](Cc1c[nH]cn1)NC(=O)[C@H](CCC(N)=O)NC(C)=O)[C@@H](C)O)C(C)C)C(=O)N[C@@H](CC(C)C)C(=O)N[C@@H](C)C(=O)N[C@H](C(=O)N[C@@H](CCC(=O)O)C(=O)O)C(C)C (HELM PEPTIDE1{[ac].Q.H.L.L.Q.L.T.V.W.G.[O=C(CCCCCN[*:1])[*:2]].Q.L.Q.A.R.I.L.A.V.E}$$$$V2.0)
IC50 (MT4 [3]): 40 µM

CC[C@H](C)[C@H](NC(=O)[C@H](CCCN=C(N)N)NC(=O)[C@H](C)NC(=O)[C@H](CCC(N)=O)NC(=O)[C@H](CC(C)C)NC(=O)[C@H](CCC(N)=O)NC(=O)CCCCCNC(=O)CCCCCNC(=O)CNC(=O)[C@H](Cc1c[nH]c2ccccc12)NC(=O)[C@@H](NC(=O)[C@@H](NC(=O)[C@H](CC(C)C)NC(=O)[C@H](CCC(N)=O)NC(=O)[C@H](CC(C)C)NC(=O)[C@H](CC(C)C)NC(=O)[C@H](Cc1c[nH]cn1)NC(=O)[C@H](CCC(N)=O)NC(C)=O)[C@@H](C)O)C(C)C)C(=O)N[C@@H](CC(C)C)C(=O)N[C@@H](C)C(=O)N[C@H](C(=O)N[C@@H](CCC(=O)O)C(=O)O)C(C)C (HELM PEPTIDE1{[ac].Q.H.L.L.Q.L.T.V.W.G.[O=C(CCCCCN[*:1])[*:2]].[O=C(CCCCCN[*:1])[*:2]].Q.L.Q.A.R.I.L.A.V.E}$$$$V2.0)
IC50 (MT4 [3]): 65.7 µM

CC[C@H](C)[C@H](NC(=O)[C@H](CCCN=C(N)N)NC(=O)[C@H](C)NC(=O)[C@H](CCC(N)=O)NC(=O)[C@H](CC(C)C)NC(=O)[C@H](CCC(N)=O)NC(=O)CCCCCNC(=O)[C@H](Cc1c[nH]c2ccccc12)NC(=O)[C@@H](NC(=O)[C@@H](NC(=O)[C@H](CC(C)C)NC(=O)[C@H](CCC(N)=O)NC(=O)[C@H](CC(C)C)NC(=O)[C@H](CC(C)C)NC(=O)[C@H](Cc1c[nH]cn1)NC(=O)[C@H](CCC(N)=O)NC(C)=O)[C@@H](C)O)C(C)C)C(=O)N[C@@H](CC(C)C)C(=O)N[C@@H](C)C(=O)N[C@H](C(=O)N[C@@H](CCC(=O)O)C(=O)O)C(C)C (HELM PEPTIDE1{[ac].Q.H.L.L.Q.L.T.V.W.[O=C(CCCCCN[*:1])[*:2]].Q.L.Q.A.R.I.L.A.V.E}$$$$V2.0)
IC50 (MT4 [3]): 40 µM

CCCCCCCCCCCCC(N)C(=O)N[C@H](C(=O)N[C@@H](CCCCN)C(=O)N[C@@H](CCC(N)=O)C(=O)N[C@@H](CC(C)C)C(=O)N[C@@H](CCC(N)=O)C(=O)N[C@@H](C)C(=O)N[C@@H](CCCN=C(N)N)C(=O)N[C@H](C(=O)N[C@@H](CC(C)C)C(=O)N[C@@H](C)C(=O)N[C@H](C(=O)N[C@@H](CCC(=O)O)C(=O)N[C@@H](CCCN=C(N)N)C(=O)N[C@@H](Cc1ccc(O)cc1)C(=O)N[C@@H](CC(C)C)C(=O)N[C@@H](CCCCN)C(=O)N[C@@H](CC(=O)O)C(=O)N[C@@H](CCC(N)=O)C(=O)O)C(C)C)[C@@H](C)CC)[C@@H](C)CC (stereo in doubt; 21)
Inhibition (MT4 [1]): 9%

CCCCCCCCCCCCC(N)C(=O)N[C@H](C(=O)N[C@@H](CCCCN)C(=O)N[C@@H](CCC(N)=O)C(=O)N[C@@H](CC(C)C)C(=O)N[C@@H](CCC(N)=O)C(=O)N[C@@H](C)C(=O)N[C@@H](CCCN=C(N)N)C(=O)N[C@H](C(=O)N[C@@H](CC(C)C)C(=O)N[C@@H](C)C(=O)N[C@H](C(=O)N[C@@H](CCC(=O)O)C(=O)N[C@@H](CCCN=C(N)N)C(=O)N[C@@H](Cc1ccc(O)cc1)C(=O)N[C@@H](CC(C)C)C(=O)N[C@@H](CCCCN)C(=O)N[C@@H](CC(=O)O)C(=O)N[C@@H](CCC(N)=O)C(=O)O)C(C)C)[C@@H](C)CC)[C@@H](C)CC (stereo in doubt; 22)
Inhibition (MT4 [1]): 0%
